# How the values were obtained:
# Escherichia coli = assay: Antibacterial activity was determined against Escherichia coli NIHJ strain after incubation at 37 degrees C for 18 h; format: functional
# Enterococcus faecalis = assay: Antibacterial activity was determined against Enterococcus faecalis ATCC 19433 strain after incubation at 37 degrees C for 18 h; format: functional; conditions: ATCC 19433, 18 h
# Klebsiella pneumoniae = assay: Antibacterial activity was determined against Klebsiella pneumoniae type II strain after incubation at 37 degrees C for 18 h; format: functional
# Pseudomonas aeruginosa = assay: Antibacterial activity was determined against Pseudomonas aeruginosa PAO1 strain after incubation at 37 degrees C for 18 h; format: functional
# [1] = system: Staphylococcus epidermidis; assay: Antibacterial activity was determined against Staphylococcus epidermis 56500 strain after incubation at 37 degrees C for 18 h; format: functional
# Staphylococcus aureus [2] = assay: Antibacterial activity was determined against Staphylococcus aureus FDA 209-P strain after incubation at 37 degrees C for 18 h; format: functional
# Streptococcus pyogenes = assay: Antibacterial activity was determined against Streptococcus pyogenes G-36 strain after incubation at 37 degrees C for 18 h; format: functional
# Streptococcus pneumoniae [3] = assay: Antibacterial activity was determined against Streptococcus pneumoniae J-24 strain after incubation at 37 degrees C for 18 h; format: functional
# Streptococcus mitis = assay: Antibacterial activity was determined against Streptococcus mitis IID685 strain after incubation at 37 degrees C for 18 h; format: functional
# [4] = Mortality was determined after 100 mg/kg dose administered intravenously to 5-week old male mice at a speed of 0.2 mL/min counted on day 7 for total 5 mice; format: ADME, organism-based; design: dose 100 mg/kg, route intravenous; conditions: mouse, in vivo, iv
# Procedure, shortened: (§1)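 Male Slc:ddY mice, 5 weeks old. Compound dissolved in 0.1 N NaOH in saline at varied concentrations and given as a single IV injection at 0.2 mL/min, total volume 10 mL/kg body weight. Deaths counted on day 7 and reported as dead/tested.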
# [5] = Mortality was determined after 150 mg/kg dose administered intravenously to 5-week old male mice at a speed of 0.2 mL/min counted on day 7 for total 2 mice; format: ADME, organism-based; design: dose 150 mg/kg, route intravenous; conditions: mouse, in vivo, iv; procedure, shortened: as §1
# [6] = Toxicity was determined as presence of micronucleated reticulocytes (MNRET) in blood at 24 and 48 hr after 100 mg/kg dose administered intravenously to 5-week old male mice; negative.; format: organism-based; design: dose 100 mg/kg, route intravenous; conditions: mouse, in vivo, iv
# [7] = Solubility was determined in water; format: physicochemical
# [8] = Toxicity was determined as presence of micronucleated reticulocytes (MNRET) in blood at 24 and 48 hr after 100 mg/kg dose administered intravenously to 5-week old male mice; positive.; format: organism-based; design: dose 100 mg/kg, route intravenous; conditions: mouse, in vivo, iv
# [9] = Total concentration in liver was determined after 6 hr of intravenous administration to rats (n=4) at dose of 20 mg/kg; format: ADME, organism-based; design: time < 6 hr, dose 20 mg/kg, route intravenous; conditions: rat
# [10] = Total concentration in lung was determined after 6 hr of intravenous administration to rats (n=4) at dose of 20 mg/kg; format: ADME, organism-based; design: time < 6 hr, dose 20 mg/kg, route intravenous; conditions: rat
# [11] = Total concentration in serum was determined after 6 hr of intravenous administration to rats (n=4) at dose of 20 mg/kg; format: ADME, organism-based; design: time < 6 hr, dose 20 mg/kg, route intravenous; conditions: rat
# [12] = Half life in kidney was determined after intravenous administration to rats (n=4) at dose of 20 mg/kg; format: ADME, organism-based; design: dose 20 mg/kg, route intravenous; conditions: rat
# [13] = Half life in liver was determined after intravenous administration to rats (n=4) at dose of 20 mg/kg; format: ADME, organism-based; design: dose 20 mg/kg, route intravenous; conditions: rat
# [14] = Kidney concentration was determined after 5 min. of intravenous administration to rats (n=4) at dose of 20 mg/kg; format: ADME, organism-based; design: dose 20 mg/kg, route intravenous; conditions: rat
# [15] = Half life in serum was determined after intravenous administration to rats (n=4) at dose of 20 mg/kg; format: ADME, organism-based; design: dose 20 mg/kg, route intravenous; conditions: rat
# [16] = Liver concentration was determined after 5 min. of intravenous administration to rats (n=4) at dose of 20 mg/kg; format: ADME, organism-based; design: dose 20 mg/kg, route intravenous; conditions: rat
# [17] = Lung concentration was determined after 5 min. of intravenous administration to rats (n=4) at dose of 20 mg/kg; format: ADME, organism-based; design: dose 20 mg/kg, route intravenous; conditions: rat
# [18] = Serum concentration was determined after 5 min. of intravenous administration to rats (n=4) at dose of 20 mg/kg; format: ADME, organism-based; design: dose 20 mg/kg, route intravenous; conditions: rat
# Enterococcus sp. [19] = assay: Antibacterial activity was determined against clinically isolated vancomycin-A resistant enterococci (VRE) strains (33 strains); format: functional
# Enterococcus sp. [20] = assay: Antibacterial activity was determined against clinically isolated vancomycin-B resistant enterococci (VRE) strains (10 strains); format: functional
# Staphylococcus aureus [21] = assay: Antibacterial activity was determined against clinically isolated Levofloxacin-methicillin resistant Staphylococcus aureus (LVFX-r MRSA) strains (74 strains); format: functional
# [22] = Mortality was determined after 150 mg/kg dose administered intravenously to 5-week old male mice at a speed of 0.2 mL/min counted on day 7 for total 5 mice; format: ADME, organism-based; design: dose 150 mg/kg, route intravenous; conditions: mouse, in vivo, iv; procedure, shortened: as §1
# Streptococcus pneumoniae [23] = assay: Antibacterial activity was determined against clinically isolated penicillin resistant Streptococcus pneumoniae (PRSP) strains (50 strains); format: functional
# [24] = Toxicity was determined as presence of micronucleated reticulocytes (MNRET) in blood at 24 and 48 h after 150 mg/kg dose administered intravenously to 5-week old male mice; negative.; format: organism-based; design: dose 150 mg/kg, route intravenous; conditions: mouse, in vivo, iv
# [25] = Ratio of total concentration in kidney to that of serum after 6 hr of intravenous administration to rats (n=4) at dose of 20 mg/kg; format: ADME, organism-based; design: dose 20 mg/kg, route intravenous; conditions: rat
# [26] = Ratio of total concentration in liver to that of serum after 6 hr of intravenous administration to rats (n=4) at dose of 20 mg/kg; format: ADME, organism-based; design: dose 20 mg/kg, route intravenous; conditions: rat
# [27] = Ratio of total concentration in lung to that of serum after 6 hr of intravenous administration to rats (n=4) at dose of 20 mg/kg; format: ADME, organism-based; design: dose 20 mg/kg, route intravenous; conditions: rat
# Rattus norvegicus = assay: Ratio of total concentration in serum to that of serum after 6 hr of intravenous administration to rats (n=4) at dose of 20 mg/kg; format: ADME, organism-based; design: dose 20 mg/kg, route intravenous; conditions: in vivo
# [28] = Half life in lung was determined after intravenous administration to rats (n=4) at dose of 20 mg/kg; format: ADME, organism-based; design: dose 20 mg/kg, route intravenous; conditions: rat
# [29] = Total concentration in kidney was determined after 6 hr of intravenous administration to rats (n=4) at dose of 20 mg/kg; format: ADME, organism-based; design: time < 6 hr, dose 20 mg/kg, route intravenous; conditions: rat
# [30] = Mortality was determined after 50 mg/kg dose administered intravenously to 5-week old male mice at a speed of 0.2 mL/min counted on day 7 for total 5 mice; format: ADME, organism-based; design: dose 50 mg/kg, route intravenous; conditions: mouse, in vivo, iv; procedure, shortened: as §1
# [31] = Mortality was determined after 100 mg/kg dose administered intravenously to 5-week old male mice at a speed of 0.2 mL/min counted on day 7 for total 2 mice; format: ADME, organism-based; design: dose 100 mg/kg, route intravenous; conditions: mouse, in vivo, iv; procedure, shortened: as §1
# [32] = Toxicity was determined as presence of micronucleated reticulocytes (MNRET) in blood at 24 and 48 hr after 50 mg/kg dose administered intravenously to 5-week old male mice.; conditions: mouse, in vivo, iv
compound,measurement,setting,value
Cc1c(N2C[C@H](C3(N)CC3)C(F)(F)C2)c(F)c(N)c2c(=O)c(C(=O)O)cn([C@@H]3C[C@@H]3F)c12,MIC,Escherichia coli,≤ 0.003 mg/L
same,MIC,Enterococcus faecalis,0.013 mg/L
same,MIC,Klebsiella pneumoniae,0.013 mg/L
same,MIC,Pseudomonas aeruginosa,0.2 mg/L
same,MIC,[1],≤ 0.003 mg/L
same,MIC,Staphylococcus aureus [2],≤ 0.003 mg/L
same,MIC,Streptococcus pyogenes,≤ 0.003 mg/L
same,MIC,Streptococcus pneumoniae [3],≤ 0.003 mg/L
same,MIC,Streptococcus mitis,≤ 0.003 mg/L
same,Dead,[4],1
same,Dead,[5],2
same,Toxicity,[6],Non-toxic
Cc1c(N2CC[C@@H](C3(N)CC3)C2)c(F)c(N)c2c(=O)c(C(=O)O)cn([C@@H]3C[C@@H]3F)c12,solubility,[7],0.039 mg/mL
same,MIC,Escherichia coli,≤ 0.003 mg/L
same,MIC,Enterococcus faecalis,0.013 mg/L
same,MIC,Klebsiella pneumoniae,0.025 mg/L
same,MIC,Pseudomonas aeruginosa,0.1 mg/L
same,MIC,[1],≤ 0.003 mg/L
same,MIC,Staphylococcus aureus [2],≤ 0.003 mg/L
same,MIC,Streptococcus pyogenes,≤ 0.003 mg/L
same,MIC,Streptococcus pneumoniae [3],≤ 0.003 mg/L
same,MIC,Streptococcus mitis,≤ 0.003 mg/L
same,Dead,[4],0
same,Dead,[5],2
same,Toxicity,[8],Toxic
Cc1c(N2C[C@@H](F)[C@@H](C3(N)CC3)C2)c(F)c(N)c2c(=O)c(C(=O)O)cn([C@@H]3C[C@@H]3F)c12 [DQ-113],AUC at 6 h,[9],36 µg·h/mL
same,AUC at 6 h,[10],37.9 µg·h/mL
same,AUC at 6 h,[11],9.3 µg·h/mL
same,half-life,[12],1.3 h
same,half-life,[13],1.3 h
same,concentration at 5 min,[14],33.7 µg/mL
same,half-life,[15],1.1 h
same,concentration at 5 min,[16],46.2 µg/mL
same,concentration at 5 min,[17],22 µg/mL
same,concentration at 5 min,[18],11.1 µg/mL
same,solubility,[7],0.291 mg/mL
same,MIC50,Enterococcus sp. [19],0.25 mg/L
same,MIC90,Enterococcus sp. [19],2 mg/L
same,MIC50,Enterococcus sp. [20],0.25 mg/L
same,MIC90,Enterococcus sp. [20],0.25 mg/L
same,MIC,Escherichia coli,≤ 0.003 mg/L
same,MIC,Enterococcus faecalis,0.025 mg/L
same,MIC,Klebsiella pneumoniae,0.013 mg/L
same,MIC,Pseudomonas aeruginosa,0.39 mg/L
same,MIC,[1],≤ 0.003 mg/L
same,MIC,Staphylococcus aureus [2],≤ 0.003 mg/L
same,MIC,Streptococcus pyogenes,≤ 0.003 mg/L
same,MIC,Streptococcus pneumoniae [3],≤ 0.003 mg/L
same,MIC50,Staphylococcus aureus [21],0.12 mg/L
same,MIC90,Staphylococcus aureus [21],0.5 mg/L
same,Dead,[22],0
same,MIC,Streptococcus mitis,≤ 0.003 mg/L
same,MIC50,Streptococcus pneumoniae [23],≤ 0.008 mg/L
same,MIC90,Streptococcus pneumoniae [23],0.015 mg/L
same,Toxicity,[24],Non-toxic
same,Kp at 6 h,[25],3.7
same,Kp at 6 h,[26],3.9
same,Kp at 6 h,[27],4.1
same,Ratio,Rattus norvegicus,1
same,half-life,[28],0.9 h
same,AUC at 6 h,[29],34.8 µg·h/mL
Cc1c(N2CC[C@@H]([C@H](C)N)C2)c(F)c(N)c2c(=O)c(C(=O)O)cn([C@@H]3C[C@@H]3F)c12,solubility,[7],0.095 mg/mL
same,MIC,Escherichia coli,≤ 0.003 mg/L
same,MIC,Enterococcus faecalis,0.025 mg/L
same,MIC,Klebsiella pneumoniae,0.025 mg/L
same,MIC,Pseudomonas aeruginosa,0.05 mg/L
same,MIC,[1],≤ 0.003 mg/L
same,MIC,Staphylococcus aureus [2],≤ 0.003 mg/L
same,MIC,Streptococcus pyogenes,≤ 0.003 mg/L
same,MIC,Streptococcus pneumoniae [3],≤ 0.003 mg/L
same,Dead,[30],1
same,MIC,Streptococcus mitis,≤ 0.003 mg/L
same,Dead,[31],2
same,Dead,[5],2
same,Toxicity,[32],Toxic

# From ChEMBL document CHEMBL1145781, “Synthesis and structure-activity relationships of 5-amino-6-fluoro-1-[(1R,2S)-2-fluorocyclopropan-1-yl]-8-methylquinolonecarboxylic acid antibacterials having fluorinated 7-[(3R)-3-(1-aminocyclopropan-1-yl)pyrrolidin-1-yl] substituents” (J Med Chem, 2003)
